Bioassay records: PubChem, several laboratories
A selection: hits, their analogues and other compounds. The true share with any hit is near 5.6%.
CHOP inhibitor = blocks CHOP induction under ER stress; CHO-K1 CHOP-promoter luciferase, tunicamycin-induced, 15-18 h; inhibition, % at 10 µM; 3.8% of 220,000 active; AID 2732;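 active = compounds that reduced the stress-induced luciferase reporter signal by more than about 70% of percent inhibition, limit read from the data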;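 note: 0% = tunicamycin plus vehicle and 100% = wells without tunicamycin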
aDG glyco up = increases alpha dystroglycan glycosylation; 0.22% of 360,000 active; AID 624168; activation, % at 10 µM; Pro5-aDG cells, alpha-DG glycosylation AlphaScreen (IIH6); 0% Pro5, 100% B10-LARGE cell signal;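 active = activation of at least 8% versus controls, or a plate z-score of at least 8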;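 note: Pro5 are CHO cells carrying HIG-tagged alpha-DG that lacks glycosylation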
GRIN3A LBD mod = modulators (binders) of human NR3A ligand-binding domain | Tm shift relative to glycine control, % at 25 µM | 2.5% of 340,000 active | NR3A LBD differential scanning fluorimetry, Tm shift; 0% = protein alone, 100% = glycine-bound protein;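 active = melting temperature shift of at least 10% of the positive control shift, at one fixed dose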
MPTP inh = blocks calcium-induced mitochondrial swelling; isolated mouse mitochondria, Ca2+ swelling absorbance, 30 min; inhibition, % at 10 µM; 1.4% of 360,000 active; AID 602449;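 active = inhibition of 50% or more, scaled per plate between neutral and stimulator controls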;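 note: 0% = DMSO wells given calcium and 100% = 1 mM EGTA wells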
UPR CHOP act = activators of apoptotic arm of unfolded protein response (CHOP); 0.34% of 330,000 active; CHO-CHOP luciferase reporter, UPR activation, luminescence; percent of tunicamycin response over DMSO baseline; AID 449763; activation, % at 10 µM;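 active = at 10 µM dose, activation of 40% or more, normalized to positive control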;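 note: 100% = tunicamycin at 10 µg/mL and 0% = DMSO alone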
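assay system = CHO CHOP reporter cells | amount = 500 CHO-CHOP cells per well | buffer or medium = F12 with 10% FBS | incubation = 16-18 h cell attachment, then 6 h compound exposure, 37 °C | detection = luminescence read with Steady-Glo | read-out = percent activation relative to tunicamycin control | controls = tunicamycin high control, DMSO low control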
UPR XBP1 act = activators of adaptive arm of unfolded protein response (XBP1); CHO-XBP1 luciferase reporter, IRE1-XBP1 UPR activation, luminescence; percent of tunicamycin response, DMSO as zero; activation, % at 20 µM; 0.33% of 330,000 active; AID 463104;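 active = versus positive control, 20 µM dose yields 30% or more activation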;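 note: 100% = tunicamycin at 10 µg/mL and 0% = DMSO only wells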
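Assay system: IRE1-XBP1 luciferase reporter CHO line. Input: 1000 cells/well. Buffer or medium: F12 with 10% serum. Doses: 20 µM, 1% DMSO. Times: overnight seeding at 37 °C, 6 h compound treatment at 37 °C. Technique: Steady-Glo luciferase glow luminescence, 10 min after reagent addition.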
* = called active by the depositor; x = no result shown; ! = not confirmed by another sample.

SMILES	CHOP inhibitor	aDG glyco up	GRIN3A LBD mod	MPTP inh	UPR CHOP act	UPR XBP1 act
O=C(c1cccc(S(=O)(=O)NCc2ccccc2)c1)N1CCN(Cc2ccccc2)CC1	25.0	0.2	15.1*	0.3	2.6	-0.8
O=C(N/N=C/c1ccsc1)c1cc(-c2cccs2)nc2ccccc12	25.2	-0.2	11.5*	3.2	-0.1	3.7
CCOc1ccc2nc(NC(=O)C3CCCO3)sc2c1 (stereo not given)	-0.6	0.1	0.1	0.2	4.5	3.0
Cc1cnc(NC(=O)c2cc3c(C)nn(-c4ccccc4)c3s2)s1	86.5*	-0.2	-1.6	1.5	0.3	5.8
Cc1cnc(NC(=O)CSc2ncc(-c3ccccc3)n2Cc2ccco2)s1	73.4*	0.1	-3.0	3.0	0.1	-1.2
CN(C)S(=O)(=O)c1cccc(NC(=O)COC(=O)c2cc(-c3cccc(Br)c3)nc3ccccc23)c1	27.0	-0.1	21.9*	21.3	2.1	-5.6
CCCn1c(O)c(/C=C2\C=NN=C2c2ccccc2)sc1=S	12.5	-0.5	15.8*	20.8	1.7	4.3
Cc1cc(C)c(CSc2ncc(-c3ccc([N+](=O)[O-])cc3)[nH]2)c(C)c1	74.6*	2.5	12.1*	13.9	-0.5	-3.7
COc1cccc(NC(=S)N(Cc2cccc(Br)c2)CC2CCC(C(=O)O)CC2)c1 (stereo not given)	-0.6	0.0	17.0*	-1.0	2.3	-4.9
CC(Cc1ccccc1)N/C=C1/CC(=O)NC1=O (stereo not given)	3.8	0.1	13.7*	-0.8	-2.1	-1.2
Cc1cc(C)cc(NC(=O)C2CCCN2/C=C/C(=O)C(F)(F)F)c1 (stereo not given)	3.9	0.0	12.5*	0.9	0.3	-3.1
O=C(Nc1ccccc1N1CCCC1)c1cc2ccccc2o1	21.7	-0.1	-5.6	2.9	2.4	5.1
O=C(NNc1nc2ccccc2s1)c1ccccc1F	8.3	-0.2	-3.6	-0.3	-2.5	3.2
O=C(COC(=O)c1ccc(Cl)nc1)NNC(=O)c1ccc(Br)cc1	x	0.5	-1.8	-1.1	-2.9	-1.2
Cc1ccc(S(=O)(=O)NCc2ccncc2)cc1	x	6.1	0.0	24.6	0.6	-2.7
CCOc1ccccc1NC(=O)CCC(=O)Nc1nnc(C2CCCCC2)s1	x	0.2	14.8*	-1.0	-0.8	0.7
Cc1cc(=O)c2cccc(Br)c2[nH]1	21.7	0.1	6.6	0.8	-1.7	4.5
O=C(N[C@H](CO)Cc1ccccc1)c1ccco1	x	-0.1	-0.4	0.6	1.0	-0.1
COc1cccc(CN(CC2CCCO2)S(=O)(=O)c2ccc(-n3cnnn3)c(OC)c2)c1 (stereo not given)	17.2	-0.5	10.1*	0.3	-0.1	-1.9
O=C(O)CSc1cc(NS(=O)(=O)c2ccc(Br)cc2)c2ccccc2c1O	x	3.4*	-26.6	4.6	x	x
Cc1ccc(C2C3=C(CC(C)(C)CC3=O)NC3=C2C(=O)c2ccccc23)cc1 (stereo not given)	37.8	0.2	-5.1	38.8	-1.3	-0.6
Cc1cccc(-n2nc3c([n+]2[O-])CCc2nonc2-3)c1C	22.3	-0.2	0.1	-1.7	-2.7	-2.0
CCOC(=O)c1ccc(Nc2nc(C(=O)OCC)nc3ccccc23)cc1	0.7	-0.2	-2.0	-0.3	-2.8	22.2
C=CCc1cccc(OC)c1OCCOCCn1ccnc1	34.8	-0.1	12.2*	-1.1	1.3	-2.4
O=C(CO/N=C/c1ccc(Cl)cc1Cl)NNC(=O)c1cccc(Cl)c1	73.9*	-0.1	4.2	-1.0	1.6	-1.0
SMILES	CHOP inhibitor	aDG glyco up	GRIN3A LBD mod	MPTP inh	UPR CHOP act	UPR XBP1 act
CCOC(=O)N1CCN(C(=O)/C(=C/c2ccc(Br)cc2)NC(=O)c2ccc(OC)cc2)CC1	1.0	0.0	-0.1	0.8	-1.4	-6.6
CCn1c2ccccc2c2cc(/C=N/NC(=O)c3ccccc3)ccc21	7.3	-0.1	-3.4	0.7	0.4	2.4
CC(C)(C)OC(=O)C[C@H]1C/C=C\C[C@@H](CC(=O)N(CCO)Cc2ccccc2)C(=O)N2CCC[C@H]2COC1=O	x	0.3	-0.1	-1.7	-1.2	0.7
O=S(=O)(Nc1ccccc1)c1ccc(-c2csnn2)cc1	-4.2	0.1	-2.5	5.1	1.3	-1.0
C[C@H](NC(=O)c1[nH]cnc1C(=O)Nc1ccc(Cl)cc1)c1ccccc1	x	0.1	24.4*	3.9	2.7	-0.4
O=C(O)c1ccc(Cn2cc(/C=C\[N+](=O)[O-])c3ccccc32)o1	x	0.0	2.1	0.4	1.2	-5.1
CCc1nnc(NC(=O)c2ccc(S(=O)(=O)N(C)Cc3ccccc3)cc2)o1	x	0.6	-4.7	-2.3	3.0	-3.5
O=C(N/N=C/c1cccc([N+](=O)[O-])c1)c1cc2ccccc2o1	95.2*	-0.2	13.2*	2.4	2.8	1.9
COc1ccc(/C=C/C(=O)c2ccc(NC(=O)c3cccs3)cc2)cc1OC	-234.2	-0.3	16.1*	0.8	3.1	2.0
O=C(OCC(=O)N1CCC(Cc2ccccc2)CC1)c1ccc(O)cc1	x	-0.2	x	-0.8	x	x
O=c1[nH]c(SCCOc2ccccc2)nc2ccccc12	76.8*	0.2	-1.0	0.6	2.6	3.1
O=C(CN(c1cccc(C(F)(F)F)c1)S(=O)(=O)c1ccccc1)N1CCOCC1	10.1	1.1	1.2	0.0	0.1	2.4
O=C(CCC1CCCCC1)Nc1nncs1	x	0.0	-2.4	2.1	1.5	-0.7
Oc1ccc(Nc2ncnc3c2oc2ccccc23)cc1	x	0.3	16.4*	-0.3	13.6	18.0
Cc1ccc(S(=O)(=O)N(C)CC(=O)OCC(=O)NC(c2ccccc2)c2ccccc2)cc1	-18.1	0.1	24.0*	2.6	-1.3	-0.1
Cc1cccc(-n2c(O)c(C=Nc3ccc(O)cc3)c3ccccc3c2=O)n1	14.8	-0.3	-0.6	-2.1	-0.6	0.6
COc1cccc(C(=O)/C=C/Nc2cccc(O)c2)c1	23.8	-0.3	12.6*	0.5	-5.5	-4.2
N#CCCN(C(=O)COc1ccc(Cl)cc1Cl)c1ccccc1	35.1	-0.2	-0.1	0.5	0.5	0.2
Cc1ccc(/C=C/C(=O)N2CCc3ccccc3C2)cc1	71.6*	0.5	0.4	-1.3	3.3	2.2
CCC(=O)Nc1sc2c(c1C#N)CCC2	-2.6	-0.1	0.8	0.7	-1.0	0.1
O=C(CN(c1ccc(Cl)cc1)S(=O)(=O)c1ccccc1)N1CCN(c2ccccc2)CC1	73.2*	-0.2	-3.2	4.3	-1.9	-3.7
CC(C)[C@H]1COCCS(=O)(=O)N1Cc1ccccc1-c1ccc(C(C)(C)C)cc1	x	0.0	-0.7	-2.2	3.1	-0.3
CN(C)S(=O)(=O)c1cccc(NC(=O)COC(=O)c2ccc3ccccc3n2)c1	x	-0.2	3.9	-1.3	1.7	-0.3
CCC1(C)CC(C(CC(=O)O)c2ccc(C)cc2)CCO1 (stereo not given)	-3.2	-0.3	11.0*	0.0	-0.2	-2.0
COc1ccc2cc(C(=O)NCc3ccccc3CN3CCCC3)ccc2c1	x	1.6	-0.2	0.6	-0.7	-2.1
